# Results filed as inconclusive are left out. Calls of active or inactive are those of the source.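 The calls were made as follows: active = toxic compounds, with cells under 80% alive at a tested dose; inconclusive = one replicate called active, the other inactive; inactive = the rest.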
# Tested on: not listed separately
# Test: viability loss of bladder carcinoma 5637 line – cell-based, set 4, cytotoxicity control for bacterial capsule biogenesis inhibitors, dose response (AID 588399)
# Settings: Bladder 5637 cells viability, CellTiter-Glo, 72 h; at 300 µM (top of the series)
# Summary of the method: (§1)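 Assay system: bladder carcinoma 5637 cell line. Evaluation: % viability vs untreated cells, CC50. Signal: CellTiter-Glo luminescence. Repeats: duplicate testing of each compound. Schedule: 72 h treatment. Benchmarks: Hyamine as positive cytotoxic control, untreated cell-only wells as reference. Compound: Eight-point dilution series, 300 µM top to 2.3 µM lowest.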
row,Structure (SMILES),viability
1,COc1ccc(NC(=O)c2ccc3nc[nH]c3c2)cc1,104% (inactive)
2,O=C(Nc1ccccn1)c1ccc2nc[nH]c2c1,94.7% (inactive)
3,O=C(NCc1ccco1)c1ccc2nc[nH]c2c1,111% (inactive)
4,O=C(Nc1ccc(Br)cc1)c1ccc2ncsc2c1,142% (inactive)
5,O=C(Nc1ccc(F)cc1)c1ccc2nc[nH]c2c1,83% (inactive)

# Tested on: Bladder 5637 cells viability, CellTiter-Glo, 72 h
# Test: as above
# Settings: not given
# Summary of the method: as §1
row,Structure (SMILES),CC50 [µM]
1,O=C(Nc1nc2ccc(OC(F)(F)F)cc2s1)c1ccc(Br)s1,24.6
2,COc1ccc2nc(NC(=O)c3ccc(Br)s3)[nH]c2c1,4.43
3,O=C(Nc1cccnc1)c1ccc2ncsc2c1,28.3
4,COc1ccc2nc(NC(=O)c3cc(Br)c(Br)s3)[nH]c2c1,< 2.34
5,O=C(Nc1ccc(Cl)cc1)c1ccc2[nH]ccc2c1,14.1

# Reference: PubChem BioAssay AID588399 (Southern Research Specialized Biocontainment Screening …, 2011)
